Reference: publication PMC3151333 (Cancer prevention research (Philadelphia, Pa.), 2011)
Read-outs that look alike come from different tables or passages of the source. Each block holds one compound with its values, some of them ahead of it.

Tests used:
[1] = LC-MS/MS determination of protocatechuic acid; assay type: in vivo, human; details: for donors whose saliva contained detectable PCA: final (240 minute) time point, 0.2 ng/ml detection limit
[2] = cited from earlier work
β-glucosidase = assay type: biochemical, human; details: 0.12% in PBS, 3 minute rinse
[3] = assay type: in vivo, human
[4] = assay type: in vivo, human; details: for glucuronide of the parent anthocyanin in saliva (selected ion chromatograms): five minute Rinse III saliva samples; for saliva samples with cyanidin-3 sambubioside glucuronides detected: Rinse III
[5] = 240 minute time point following 10% BRB gel application; cited from earlier work
rat liver microsomes = assay: Incubation of cyanidin-3 sambubioside with rat liver microsomes; assay type: in vitro ADME; details: similar retention time and tandem mass spectra as in saliva
[6] = Detection of protocatechuic acid O-glucuronide; assay type: in vivo, human
Outline: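 Donors rinsed vigorously with 15 ml augmented BRB rinse (10% final BRB) for 3 min. Saliva was collected at timed intervals, acidified with 5% final formic acid and stored at −80°C. Ion-trap LC-MS coupled to HPLC was tuned by infusing a synthetic PCAOG standard. The run used full scan, zoom scan and CID product-ion scan, and the 329.0>153.0 transition was monitored at 35% energy.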

[7] = after ingestion of a 300 mg dose

retention in saliva after rinsing ([1]; BRB rinses): up to 4 hours
donors whose saliva contained detectable PCA ([1]; Rinse I): 2 of 10
donors whose saliva contained detectable PCA ([1]; Rinse II): 2 of 10
donors whose saliva contained detectable PCA ([1]; Rinse III): 6 of 10
Compound: O=C(O)c1ccc(O)c(O)c1 [PCA, protocatechuic acid]

donors retaining appreciable functional β-glucosidase activity following rinsing (β-glucosidase): 10 of 11
decrease in β-glucosidase in saliva following rinsing (mean ± s.e.m) (β-glucosidase; saliva 15 minutes after rinsing, n=11, p<0.001): 69.43% ±7.24
Compound: [H]/N=C(\N/C(=N/[H])NCCCCCCNC(=N)NC(=N)Nc1ccc(Cl)cc1)Nc1ccc(Cl)cc1 [chlorhexidine gluconate]
mean peak plasma levels [2, 7]: 0.206 µg/g
time of mean peak plasma levels [2, 7]: 30 min
absorption from the gastrointestinal tract [2]: poorly absorbed
fraction retained in the oral cavity following rinsing [2]: ~30%
persistence in human saliva after rinsing [2]: at least 12 hours
retention by local adsorption, then slowly released over time [2]: approximately 30%

salivary BRB anthocyanin level, Rinse I relative to Rinse III ([3]; in vivo): significantly higher
salivary anthocyanin level, Rinse II relative to Rinse I ([3]; in vivo): significantly lower
glucuronide of the parent anthocyanin in saliva (selected ion chromatograms) [4]: did not reveal any novel peaks
Compound: OC[C@H]1O[C@@H](Oc2cc3c(O)cc(O)cc3[o+]c2-c2ccc(O)c(O)c2)[C@H](O)[C@@H](O)[C@@H]1O [cyanidin 3-glucoside]

donors showing detectable rutinoside in saliva ([3]; in vivo): 10 out of 10
rutinoside levels in saliva (mean ± S.D.) ([3]; in vivo): 2287.12 ± 489.55 µg/mL
salivary BRB anthocyanin level, Rinse I relative to Rinse III ([3]; in vivo): significantly higher
glucuronide of the parent anthocyanin in saliva (selected ion chromatograms) [4]: did not reveal any novel peaks
Compound: C[C@@H]1O[C@@H](OC[C@H]2O[C@@H](Oc3cc4c(O)cc(O)cc4[o+]c3-c3ccc(O)c(O)c3)[C@H](O)[C@@H](O)[C@@H]2O)[C@H](O)[C@H](O)[C@H]1O [cyanidin 3-rutinoside]
donors retaining any salivary anthocyanins, including rutinoside [5]: 3 out of 5

salivary BRB anthocyanin level, Rinse I relative to Rinse III ([3]; in vivo): significantly higher
Compound: OC[C@H]1O[C@@H](Oc2cc3c(O)cc(O)cc3[o+]c2-c2ccc(O)c(O)c2)[C@H](O[C@@H]2OC[C@@H](O)[C@H](O)[C@H]2O)[C@@H](O)[C@@H]1O.[Cl-] [cyanidin 3-sambubioside]
metabolite formation on incubation with rat liver microsomes (rat liver microsomes): generated cyanidin-3 sambubioside glucuronides

time by which salivary cyanidin levels were undetectable ([3]; all samples from all rinses): ≤ 60 min
aglycone cyanidin in early saliva samples ([3]; up to 5 minute post rinse, all three rinse groups, all donors): detectable levels
Compound: Oc1cc(O)c2cc(O)c(-c3ccc(O)c(O)c3)[o+]c2c1 [cyanidin]

saliva samples with cyanidin-3 sambubioside glucuronides detected ([4]; 30 minute samples): 3 of 6
saliva samples with cyanidin-3 sambubioside glucuronides detected ([4]; five minute time point samples): 6 of the 6
Compound: cyanidin-3 sambubioside glucuronides
cyanidin 3-sambubioside glucuronides in saliva ([4]; after the 30 minute post rinse samples): no cyanidin 3-sambubioside glucuronides were observed

Compound: protocatechuic acid O-glucuronide [PCAOG]
PCAOG peaks in later time point saliva samples ([6]; 30, 60, 120 and 240 min after Rinse III, either donor): did not reveal any peaks
donors with PCAOG peak detected in saliva ([6]; 5 min saliva sample after Rinse III): 1 of the 2
